Reference: ChEMBL document CHEMBL1255303, “In vitro and in vivo antifungal activities of T-2307, a novel arylamidine” (2008)
Values after ≈ are worked out from the molar mass of the structure shown. Active and inactive are the calls of the source. The rule behind the calls is not given here.

Key:
Aspergillus fumigatus [1] = experiment: Antifungal activity against Aspergillus fumigatus IFM 49895 after 48 hrs by broth microdilution method; format: functional; settings: IFM 49895, 48 h
Outline: (§1)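 CLSI M27-A2 (yeasts) / M38-A (moulds) broth microdilution in RPMI 1640 buffered to pH 7.0 with 0.165 M MOPS. Malassezia furfur got the same medium supplemented with glucose, bile salts, glycerol, glycerol monostearate and Tween 20. Final inoculum 0.65 × 10^3–2.5 × 10^3 CFU/ml for yeasts and 0.87 × 10^4–3.8 × 10^4 CFU/ml for filamentous fungi. Incubation at 35°C except M. racemosus and F. solani, which were held at 30°C.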

Aspergillus nidulans = experiment: Antifungal activity against Aspergillus nidulans NBRC 33017 after 48 hrs by broth microdilution method; format: functional; settings: NBRC 33017, 48 h; outline: as §1
Candida albicans [2] = experiment: Antifungal activity against Candida albicans clinical isolates after 48 hrs by broth microdilution method; format: functional
Outline: (§2)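 Clinical isolates from Japanese hospitals or culture collections were tested by broth microdilution in RPMI 1640-MOPS. Inoculum was 0.57 × 10^3–2.5 × 10^3 CFU/ml for yeasts and 0.4 × 10^4–3.3 × 10^4 CFU/ml for filamentous fungi. Incubation was at 35°C for about 48 h, or 72 h where footnoted. Results were summarised as MIC range, MIC50 and MIC90.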

Nakaseomyces glabratus [3] = experiment: Antifungal activity against Candida glabrata ATCC 90030 after 48 hrs by broth microdilution method; format: functional; settings: ATCC 90030, 48 h; outline: as §1
Aspergillus flavus = experiment: Antifungal activity against Aspergillus flavus NBRC 6343 after 48 hrs by broth microdilution method; format: functional; settings: NBRC 6343, 48 h; outline: as §1
Candida albicans [4] = experiment: Antifungal activity against Candida albicans ATCC 10261 after 48 hrs by broth microdilution method; format: functional; settings: ATCC 10261, 48 h; outline: as §1
Aspergillus terreus = experiment: Antifungal activity against Aspergillus terreus NBRC 33026 after 48 hrs by broth microdilution method; format: functional; settings: NBRC 33026, 48 h; outline: as §1
Nakaseomyces glabratus [5] = experiment: Antifungal activity against Candida glabrata clinical isolates after 48 hrs by broth microdilution method; format: functional; outline: as §2
[6] = test system: Meyerozyma guilliermondii; experiment: Antifungal activity against Candida guilliermondii clinical isolates after 48 hrs by broth microdilution method; format: functional; outline: as §2
Candida albicans [7] = experiment: Antifungal activity against Candida albicans ATCC MYA-573 after 47 hrs by broth microdilution method; format: functional; settings: ATCC MYA-573, 47 h
Outline: (§3)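 Fluconazole-resistant or susceptible-dose-dependent ATCC C. albicans strains were tested by CLSI M27-A2 broth microdilution in RPMI 1640–0.165 M MOPS, pH 7.0, with a final inoculum of 1.1–1.5 × 10^3 CFU/ml at 35°C for about 47 h. MIC was the lowest concentration with a prominent (~50%) turbidity decrease relative to growth control; amphotericin B was read at complete inhibition.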

Candida albicans [8] = experiment: Antifungal activity against Candida albicans ATCC MYA-2732 after 47 hrs by broth microdilution method; format: functional; settings: ATCC MYA-2732, 47 h
Outline: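 Fluconazole-resistant or susceptible-dose-dependent C. albicans ATCC strains were tested by broth microdilution in RPMI 1640-MOPS. Inoculum was 1.1 × 10^3–1.5 × 10^3 CFU/ml, with incubation at 35°C for about 47 h. Yeast MIC was read as about 50% turbidity decrease relative to growth control, except amphotericin B, read at complete inhibition.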

Candida parapsilosis = experiment: Antifungal activity against Candida parapsilosis NBRC 10219 after 48 hrs by broth microdilution method; format: functional; settings: Lodderomyces parapsilosis, NBRC 10219, 48 h
Outline: (§4)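 CLSI M27-A2 (yeasts) or M38-A (A. fumigatus) broth microdilution in RPMI 1640 buffered to pH 7.0 with 0.165 M MOPS. Final inocula were 0.65–2.5 × 10^3 CFU/ml for yeasts and 0.87–3.8 × 10^4 CFU/ml for filamentous fungi. Incubation was at 35°C for about 48 h (72 h for C. neoformans). MIC was the lowest concentration giving a prominent (~50%) turbidity drop versus growth control; amphotericin B required complete inhibition.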

Aspergillus fumigatus [9] = experiment: Antifungal activity against Aspergillus fumigatus TIMM 0063 after 48 hrs by broth microdilution method; format: functional; settings: TIMM 0063, 48 h; outline: as §1
Candida albicans [10] = experiment: Antifungal activity against Candida albicans TIMM 1623 infected ICR mouse after 6 days; format: functional; settings: TIMM 1623, 144 h
Outline: (§5)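 Male ICR mice, 4 weeks old and SPF, were made neutropenic with intraperitoneal cyclophosphamide. The schedule was 200 mg/kg on day −3 (day −4 for Cryptococcus) plus 100 mg/kg on day +1. Infection was by tail-vein injection of 0.2 ml suspension: C. albicans 3.0 × 10^4, C. neoformans 9.1 × 10^4, A. fumigatus conidia 8.4 × 10^4 CFU/mouse. Drugs were given subcutaneously once daily for 7 days from 2 h post-infection; controls received saline. Groups had 8–10 mice.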

Aspergillus niger = experiment: Antifungal activity against Aspergillus niger NBRC 33023 after 48 hrs by broth microdilution method; format: functional; settings: NBRC 33023, 48 h; outline: as §1
Malassezia furfur = experiment: Antifungal activity against Malassezia furfur NBRC 0656 after 48 hrs by broth microdilution method; format: functional; settings: NBRC 0656, 48 h; outline: as §1
Aspergillus fumigatus [11] = experiment: Antifungal activity against Aspergillus fumigatus IFM 46895 infected ICR mouse assessed as delay in mortality of mouse at 1 mg/kg after 6 days; format: functional, organism-based; parameters: dose 1 mg/kg; outline: as §5
Candida albicans [12] = experiment: Antifungal activity against Candida albicans ATCC MYA-1003 after 47 hrs by broth microdilution method; format: functional; settings: ATCC MYA-1003, 47 h; outline: as §3
Aspergillus fumigatus [13] = experiment: Antifungal activity against Aspergillus fumigatus ATCC 16424 after 48 hrs by broth microdilution method; format: functional; settings: ATCC 16424, 48 h; outline: as §4
Mucor racemosus = experiment: Antifungal activity against Mucor racemosus NBRC5403 after 24 hrs by broth microdilution method; format: functional; settings: NBRC5403, 24 h
Candida tropicalis = experiment: Antifungal activity against Candida tropicalis IFO 1400 after 48 hrs by broth microdilution method; format: functional; settings: IFO 1400, 48 h; outline: as §1
Cryptococcus neoformans = experiment: Antifungal activity against Cryptococcus neoformans ATCC 90113 after 72 hrs by broth microdilution method; format: functional; settings: ATCC 90113, 72 h; outline: as §1
Candida albicans [14] = experiment: Antifungal activity against Candida albicans ATCC 24433 after 48 hrs by broth microdilution method; format: functional; settings: ATCC 24433, 48 h; outline: as §4
Candida albicans [15] = experiment: Antifungal activity against Candida albicans TIMM 1623 after 48 hrs by broth microdilution method; format: functional; settings: TIMM 1623, 48 h; outline: as §1

C[C@@H]1[C@H](O)[C@@H](C)/C=C/C=C/C=C/C=C/C=C/C=C/C=C/[C@H](O[C@@H]2O[C@H](C)[C@@H](O)[C@H](N)[C@@H]2O)C[C@@H]2O[C@](O)(C[C@@H](O)C[C@@H](O)[C@H](O)CC[C@@H](O)C[C@@H](O)CC(=O)O[C@H]1C)C[C@H](O)[C@H]2C(=O)O [AMPHOTERICIN B]
MFC (Aspergillus fumigatus [1]): 2 µg/mL (≈ 2.16 µM)
MIC (Aspergillus fumigatus [1]): 2 µg/mL (≈ 2.16 µM)
MFC (Aspergillus nidulans): 2 µg/mL (≈ 2.16 µM)
MIC (Aspergillus nidulans): 2 µg/mL (≈ 2.16 µM)
MIC50 (Candida albicans [2]): 2 µg/mL (≈ 2.16 µM)
MIC90 (Candida albicans [2]): 2 µg/mL (≈ 2.16 µM)
MFC (Nakaseomyces glabratus [3]): 1 µg/mL (≈ 1.08 µM)
MIC (Nakaseomyces glabratus [3]): 1 µg/mL (≈ 1.08 µM)
MFC (Aspergillus flavus): 2 µg/mL (≈ 2.16 µM)
MIC (Aspergillus flavus): 2 µg/mL (≈ 2.16 µM)
MFC (Candida albicans [4]): 2 µg/mL (≈ 2.16 µM)
MIC (Candida albicans [4]): 1 µg/mL (≈ 1.08 µM)
MFC (Aspergillus terreus): > 64 µg/mL
MIC (Aspergillus terreus): 2 µg/mL (≈ 2.16 µM)
MIC (Nakaseomyces glabratus [5]): 1 µg/mL (≈ 1.08 µM)
MIC50 (Nakaseomyces glabratus [5]): 1 µg/mL (≈ 1.08 µM)
MIC90 (Nakaseomyces glabratus [5]): 2 µg/mL (≈ 2.16 µM)
MIC50 [6]: 1 µg/mL (≈ 1.08 µM)
MIC90 [6]: 1 µg/mL (≈ 1.08 µM)
MIC (Candida albicans [7]): 2 µg/mL (≈ 2.16 µM)
MIC (Candida albicans [8]): 2 µg/mL (≈ 2.16 µM)
MFC (Candida parapsilosis): 1 µg/mL (≈ 1.08 µM)
MIC (Candida parapsilosis): 1 µg/mL (≈ 1.08 µM)
MFC (Aspergillus fumigatus [9]): 2 µg/mL (≈ 2.16 µM)
MIC (Aspergillus fumigatus [9]): 2 µg/mL (≈ 2.16 µM)
ED50 (Candida albicans [10]): 0.0466 mg/kg
MFC (Aspergillus niger): 2 µg/mL (≈ 2.16 µM)
MIC (Aspergillus niger): 2 µg/mL (≈ 2.16 µM)
MFC (Malassezia furfur): 64 µg/mL (≈ 69.3 µM)
MIC (Malassezia furfur): 0.5 µg/mL (≈ 0.541 µM)
Activity (Aspergillus fumigatus [11]): Active
MIC (Candida albicans [12]): 2 µg/mL (≈ 2.16 µM)
MFC (Aspergillus fumigatus [13]): 2 µg/mL (≈ 2.16 µM)
MIC (Aspergillus fumigatus [13]): 1 µg/mL (≈ 1.08 µM)
MFC (Mucor racemosus): 2 µg/mL (≈ 2.16 µM)
MIC (Mucor racemosus): 1 µg/mL (≈ 1.08 µM)
MFC (Candida tropicalis): 1 µg/mL (≈ 1.08 µM)
MIC (Candida tropicalis): 1 µg/mL (≈ 1.08 µM)
MFC (Cryptococcus neoformans): 2 µg/mL (≈ 2.16 µM)
MIC (Cryptococcus neoformans): 2 µg/mL (≈ 2.16 µM)
MFC (Candida albicans [14]): 1 µg/mL (≈ 1.08 µM)
MIC (Candida albicans [14]): 1 µg/mL (≈ 1.08 µM)
MFC (Candida albicans [15]): > 1 µg/mL
MIC (Candida albicans [15]): 1 µg/mL (≈ 1.08 µM)

C[C@@H](c1ncncc1F)[C@](O)(Cn1cncn1)c1ccc(F)cc1F [VORICONAZOLE]
MFC (Aspergillus fumigatus [1]): 8 µg/mL (≈ 22.9 µM)
MIC (Aspergillus fumigatus [1]): 2 µg/mL (≈ 5.73 µM)
MFC (Aspergillus nidulans): 0.25 µg/mL (≈ 0.716 µM)
MIC (Aspergillus nidulans): 0.125 µg/mL (≈ 0.358 µM)
MIC (Candida albicans [2]): 3.9 ng/mL (≈ 0.0112 µM)
MIC50 (Candida albicans [2]): 0.0039 µg/mL (≈ 0.0112 µM)
MIC90 (Candida albicans [2]): 0.0078 µg/mL (≈ 0.0223 µM)
MFC (Nakaseomyces glabratus [3]): > 64 µg/mL
MIC (Nakaseomyces glabratus [3]): 0.25 µg/mL (≈ 0.716 µM)
MFC (Aspergillus flavus): 1 µg/mL (≈ 2.86 µM)
MIC (Aspergillus flavus): 0.5 µg/mL (≈ 1.43 µM)
MFC (Candida albicans [4]): > 64 µg/mL
MIC (Candida albicans [4]): 0.0039 µg/mL (≈ 0.0112 µM)
MFC (Aspergillus terreus): 32 µg/mL (≈ 91.6 µM)
MIC (Aspergillus terreus): 0.5 µg/mL (≈ 1.43 µM)
MIC50 (Nakaseomyces glabratus [5]): 0.125 µg/mL (≈ 0.358 µM)
MIC90 (Nakaseomyces glabratus [5]): 0.5 µg/mL (≈ 1.43 µM)
MIC50 [6]: 0.0625 µg/mL (≈ 0.179 µM)
MIC90 [6]: 0.125 µg/mL (≈ 0.358 µM)
MIC (Candida albicans [7]): 0.25 µg/mL (≈ 0.716 µM)
MIC (Candida albicans [8]): 0.25 µg/mL (≈ 0.716 µM)
MFC (Candida parapsilosis): > 64 µg/mL
MIC (Candida parapsilosis): 0.0313 µg/mL (≈ 0.0896 µM)
MFC (Aspergillus fumigatus [9]): 1 µg/mL (≈ 2.86 µM)
MIC (Aspergillus fumigatus [9]): 1 µg/mL (≈ 2.86 µM)
MFC (Aspergillus niger): 16 µg/mL (≈ 45.8 µM)
MIC (Aspergillus niger): 0.5 µg/mL (≈ 1.43 µM)
MFC (Malassezia furfur): > 64 µg/mL
MIC (Malassezia furfur): 0.0625 µg/mL (≈ 0.179 µM)
MIC (Candida albicans [12]): 0.5 µg/mL (≈ 1.43 µM)
MFC (Aspergillus fumigatus [13]): 32 µg/mL (≈ 91.6 µM)
MIC (Aspergillus fumigatus [13]): 0.25 µg/mL (≈ 0.716 µM)
MFC (Mucor racemosus): > 64 µg/mL
MIC (Mucor racemosus): > 64 µg/mL
MFC (Candida tropicalis): > 64 µg/mL
MIC (Candida tropicalis): 0.0625 µg/mL (≈ 0.179 µM)
MFC (Cryptococcus neoformans): > 64 µg/mL
MIC (Cryptococcus neoformans): 0.0625 µg/mL (≈ 0.179 µM)
MFC (Candida albicans [14]): > 64 µg/mL
MIC (Candida albicans [14]): 0.0078 µg/mL (≈ 0.0223 µM)
MFC (Candida albicans [15]): > 64 µg/mL
MIC (Candida albicans [15]): 0.0039 µg/mL (≈ 0.0112 µM)
